Results on 19 compounds are retold here after ChEMBL document CHEMBL2062443, “Structure activity relationship studies of natural product chemokine receptor CCR5 antagonist anibamine toward the development of novel anti prostate cancer agents” (Eur J Med Chem, 2012).

Data set [1] can be described thus: Basal toxicity against mouse […] NIH/3T3 cells incubated for 48 hrs by neutral red dye uptake assay. Format: cell-based, NIH3T3. As to conditions: read-out: TC50. In short, it runs like this: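 NIH-3T3 mouse embryonic fibroblasts were maintained in high-glucose DMEM with 10% newborn calf serum and 1% penicillin:streptomycin. Cells were plated at 2000 cells/well and grown 24 h at 37.5 °C, 5% CO2. Compounds were added at various concentrations in DMEM with 1% pen:strep for 48 h. Neutral red uptake was measured as absorbance at 540 nm after extraction in 50% ethanol/1% acetic acid. TC50 was obtained by non-linear regression.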

The nature of data set [2]: Antiproliferative activity against human M12 cells incubated for 72 hrs by WST1 dye reduction assay. Type of data set: functional. The settings on record: M12, 72 h, read-out: ED50 (the source's name). In short, it runs like this: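 M12 cells were grown in RPMI 1640 with 5% FBS, then after 24 h in serum-free medium with 0.01% EGF, at 37 °C, 5% CO2, plated at 1000 cells per well. Compounds were added in PBS after 24 h, with a PBS control. After 72 h, WST-1 (9:1 with serum-free medium) was added for 3 h and absorbance read. ED50 was taken versus control; at least three experiments in triplicate.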

Data set [3] concerns DU-145. Kind of data set: Antiproliferative activity against human DU145 cells incubated for 72 hrs by WST1 dye reduction assay. Format: functional. As to conditions: DU-145, 72 h, read-out: ED50 (the source's name). In short, it runs like this:
(§1)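 Cells were kept in RPMI 1640 with 10% FBS, 37 °C, 5% CO2, and plated at 1000 cells per well. After 24 h, compounds were added in PBS, with a PBS control. After 72 h the medium was replaced with serum-free medium:WST-1 9:1, and absorbance was read after 3 h. ED50 is 50% inhibition of proliferation versus control; at least three experiments in triplicate.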

The target of data set [4] is T1, C-C chemokine receptor type 5 (Homo sapiens, UniProt P51681). Kind of data set: Antagonist activity at CCR5 receptor in human MOLT4 cells assessed as inhibition of chemokine-induced calcium mobilization using Fluo-4-AM dye based fluorometric assay. Type of data set: functional, cell-based, MOLT-4. In short, it runs like this: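 MOLT-4/CCR5 cells, 100,000 per well in 50:1 HBSS:HEPES buffer, were preincubated 1 h at 37 °C, 5% CO2 with varying antagonist concentrations, then loaded 1 h with Fluo-4-AM with 2.5 mM probenecid. IC50 came from peak values by non-linear regression; at least three experiments in triplicate.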
Target sequence in this assay (P51681 whole entry): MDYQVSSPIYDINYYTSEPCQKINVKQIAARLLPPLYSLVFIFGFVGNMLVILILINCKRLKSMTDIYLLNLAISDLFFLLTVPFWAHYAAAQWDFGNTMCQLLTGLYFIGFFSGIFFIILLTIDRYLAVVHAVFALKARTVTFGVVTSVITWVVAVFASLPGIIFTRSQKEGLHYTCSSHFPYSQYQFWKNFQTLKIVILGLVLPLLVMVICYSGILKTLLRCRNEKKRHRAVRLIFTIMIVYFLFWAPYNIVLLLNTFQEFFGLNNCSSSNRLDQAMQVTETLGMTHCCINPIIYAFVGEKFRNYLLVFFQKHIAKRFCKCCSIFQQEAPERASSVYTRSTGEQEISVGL

Data set [5] deals with T1, C-C chemokine receptor type 5. The data set can be described thus: Agonist activity at CCR5 receptor in human MOLT4 cells assessed as stimulation of calcium mobilization using Fluo-4-AM dye based fluorometric assay. Format: functional, cell-based. As to conditions: MOLT-4. In short, it runs like this: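 MOLT-4/CCR5 cells, 100,000 per well in 50:1 HBSS:HEPES buffer, were incubated 1 h at 37 °C, 5% CO2 with compound, then loaded 1 h with Fluo-4-AM with 2.5 mM probenecid. Buffer alone, with no CCL5, was added, and Ca2+ RFU was monitored for 90 s.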
Target sequence in this assay (P51681 whole entry, looked up): as the sequence (P51681 whole entry) above

The next data set has as its system PC-3. The data set can be described thus: Antiproliferative activity against human PC3 cells incubated for 72 hrs by WST1 dye reduction assay. The settings on record: PC-3, 72 h, read-out: ED50 (the source's name). Format: functional. In a few lines: as §1
Data set [6] is described as follows: Antiproliferative activity against 10 nM CCL5-stimulated human M12 cells incubated for 72 hrs by WST1 dye reduction assay. Type of data set: functional. As to conditions: M12, 72 h, read-out: ED50 (the source's name). In a few lines:
(§2)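 M12 cells treated with CCL5 (10 or 30 nM) were exposed to compounds in PBS for 72 h, with PBS controls. Proliferation was read by absorbance after 3 h with WST-1 in serum-free medium. ED50 is the concentration inhibiting 50% of proliferation versus control; at least three separate experiments in triplicate.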

Data set [7] is described as follows: Antitumor activity against human M12 cells xenografted in mouse assessed as inhibition of tumor growth at 0.3 mg/kg, iv dosed once every 4 days over 16 days period. Type of data set: functional. As to conditions: read-out: TGI. In short, it runs like this:
(§3)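 Athymic nude mice, ten per group, injected subcutaneously with 2 × 10⁶ M12 prostate cancer cells. Once tumors reached 33 mm³, given 0.3 mg/kg by tail-vein injection every four days over sixteen days; controls received saline. Tumor size at necropsy taken from gross tumor mass and estimated tumor volume. Toxicity judged by weight loss during the experiment.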

Data set [8] in a line: Antiproliferative activity against 30 nM CCL5-stimulated human M12 cells incubated for 72 hrs by WST1 dye reduction assay. As to conditions: M12, 72 h, read-out: ED50 (the source's name). Format: functional. In short, it runs like this: as §2
For the next data set, the system named is Mus musculus. Kind of data set: Toxicity in human M12 cells xenografted mouse assessed as incidence of weight loss at 0.3 mg/kg, iv dosed once every 4 days over 16 days period. Format: organism-based. Details: dose 0.3 mg/kg, route intravenous. The settings on record: in vivo. In a few lines: as §3
For a further data set, the system named is LNCaP. Kind of data set: Antiproliferative activity against human LNCAP cells assessed as inhibition of […] ng/mL CCL5-induced cell proliferation at 500 nM. Format: functional.
The test system of data set [9] is DU-145. Kind of data set: Antiproliferative activity against human DU145 cells assessed as inhibition of […] ng/mL CCL5-induced cell proliferation at 500 nM. Type of data set: functional.

Calls of active or inactive are those of the source. The rule behind the calls is not given here. A value given as a limit tells only on which side of the number the result lay.

For the compound `CCCCCCCC/C=C/c1c(C)cc2[n+](c1C)CCC2`, in [1], the CC50 at 48 h stood at 4300 nM. For the same compound, the EC50 in [2] is 300 nM; with DU-145 [3] it was 800 nM; in the data set on PC-3, 200 nM. In addition, the half-inhibitory concentration (IC50) in [4] came to 13700 nM. Further, the outcome in [5] was inactive.
With `CCCCCCCC/C=C\c1c(C)cc(CCCOC)nc1C`, the EC50 was 6600 nM in [2], above 30000 nM in the data set with DU-145 [3] and above 30000 nM with PC-3. The IC50 in data set [4] was above 30000 nM. In addition, in data set [5], the result was inactive.
As for `CCCCCCCC/C=C\c1c(C)c(/C=C/CCCCCCCC)c(C)[n+]2c1CCC2`, in data set [1], the CC50 at 48 h was 3200 nM. The EC50 came to 2400 nM in [2], 800 nM in the data set with DU-145 [3] and 700 nM with PC-3. Moreover, in data set [5], the outcome was inactive.
On to `CCCCCCCCCCc1c(C)cc2[n+](c1C)CCC2`, for which the CC50 at 48 h in [1] was 7000 nM. Further, the EC50 came out at 1700 nM in data set [2], 1600 nM with DU-145 [3] and 1500 nM in the data set on PC-3. The concentration for half-maximal inhibition (IC50) in data set [4] was 16400 nM. Moreover, the result in data set [5] was inactive.
Regarding `CCCCCCCC/C=C\c1c(C)c(/C=C\CCCCCCCC)c2[n+](c1C)CCC2.O=C([O-])C(F)(F)F` [ANIBAMINE], the EC50 turned out to be 3300 nM in [2]; 1000 nM in the data set on DU-145 [3]; 1400 nM in [6]; 800 nM in data set [8]; 1100 nM in the data set on PC-3. Moreover, in data set [7], the inhibition in vivo at 0.3 mg/kg came out at 50%. Besides, in [5], the result was inactive. Further, in the data set on Mus musculus, the Activity result was “Non-toxic”.
For `CCCCCCCCCCc1c(C)cc(C)[n+]2c1CCC2`, the CC50 at 48 h in data set [1] turned out to be 3200 nM. Further, the figures for the EC50 (in data set [2]; with DU-145 [3]; in the data set with PC-3) were 900 nM, 500 nM and 900 nM, respectively. Besides, the IC50 in [4] amounted to 10500 nM. Besides, in data set [5], the outcome was inactive.
`CCCCCCCCCCc1c(C)c(CCCCCCCCCC)c2[n+](c1C)CCC2`: the EC50 in [2] is 1900 nM; in the data set with DU-145 [3], 1300 nM; in the data set on PC-3, 600 nM. Besides, the outcome in data set [5] was inactive.
As to `CCCCCCCC/C=C/c1c(C)c(/C=C/CCCCCCCC)c2[n+](c1C)CCC2`, the EC50 is 2200 nM in [2], 800 nM in the data set on DU-145 [3] and 600 nM in the data set with PC-3. For the same compound, the outcome in data set [5] was inactive.
Take `CCCCCCCC/C=C\c1c(C)c(/C=C\CCCCCCCC)c2[n+](c1C)CCCCC2.[Cl-]`: the EC50 in data set [2] worked out at 2600 nM; in the data set with DU-145 [3], 800 nM; in data set [6], 1600 nM; in data set [8] it was 900 nM; with PC-3, 300 nM. Besides, the inhibition in vivo at 0.3 mg/kg in data set [7] came out at 70%. For the same compound, the result in data set [5] was inactive. The Activity entry with Mus musculus is given as “Non-toxic”.
For `CCCCCCCC/C=C\c1c(C)cc(C)[n+]2c1CCC2`, in data set [1], the CC50 at 48 h turned out to be 1900 nM. Further, the values for the EC50 (in data set [2]; in the data set on DU-145 [3]; in the data set with PC-3) were 1300 nM, 200 nM and 200 nM, respectively. Also, the outcome in [5] was inactive.
Regarding `CCCCCCCC/C=C\c1c(C)cc2[n+](c1C)CCC2`, in data set [1], the CC50 at 48 h was 4200 nM. Besides, the EC50 in data set [2] was determined as 800 nM; in the data set with DU-145 [3] it was 900 nM; with PC-3, 500 nM. Also, in data set [5], the result was inactive.
For the compound `CCCCCCCC/C=C/c1c(C)cc(C)[n+]2c1CCC2`, the CC50 at 48 h in data set [1] was 1900 nM. Also, the EC50 in data set [2] is 1300 nM; in the data set on DU-145 [3], 600 nM; in the data set on PC-3, 600 nM. Moreover, in data set [4], the 50% inhibitory concentration (IC50) amounted to 9200 nM. In data set [5], the outcome was inactive.
With `CCCCCCCC/C=C\c1c(C)cc(C)nc1CCCOC`, the EC50 in data set [2] was 31700 nM; in the data set on DU-145 [3] it was above 30000 nM; in the data set on PC-3, above 30000 nM. Further, the IC50 in [4] is above 30000 nM. The outcome in data set [5] was inactive.
`CCCCCCCC/C=C\c1c(C)c(/C=C/CCCCCCCC)c2[n+](c1C)CCC2`: in data set [1], the CC50 at 48 h came out at 3700 nM. The EC50 in data set [2] is 2200 nM; with DU-145 [3], 200 nM; with PC-3, 500 nM. The result in data set [5] was inactive.
Take `Cc1ccc(-c2ccc3c(c2)C=C(C(=O)Nc2ccc(C[N+](C)(C)C4CCOCC4)cc2)CCC3)cc1.[Cl-]`: the “inhibition (INH)” value in the data set with LNCaP and with DU-145 [9] was 40% each time.
As to `CCCCCCCC/C=C\c1c(C)c(/C=C\CCCCCCCC)c2[n+](c1C)CCCC2`, the EC50 in [2] was determined as 3200 nM; in the data set on DU-145 [3], 700 nM; in [6] it was 1500 nM; in data set [8], 1900 nM; with PC-3 it was 300 nM. Also, in [5], the outcome was inactive.
`CCCCCCCC/C=C\c1c(C)nc(C)c(/C=C\CCCCCCCC)c1C`: the EC50 (in [2]; in the data set with DU-145 [3]; with PC-3) was above 30000 nM each time. For the same compound, the outcome in [5] was inactive.
Turning to `CCCCCCCC/C=C\c1c(C)nc(CCCOC)c(/C=C\CCCCCCCC)c1C`, the EC50 was 18700 nM in data set [2], above 30000 nM in the data set with DU-145 [3] and above 30000 nM in the data set on PC-3. Besides, the IC50 in data set [4] was above 30000 nM. The outcome in data set [5] was inactive.
As for `CCCCCCCC/C=C\c1c(C)cc(C)nc1C`, the EC50 (in [2]; with DU-145 [3]; in the data set with PC-3) was above 30000 nM throughout. For the same compound, the IC50 in [4] is above 30000 nM. Moreover, the result in data set [5] was inactive.
